Laboratory results: ChEMBL document CHEMBL4819012, “Discovery of novel 2-aryl-3-sulfonamido-pyridines (HoAns) as microtubule polymerization inhibitors with potent antitumor activities” (Eur J Med Chem, 2021)
Activity calls are given as the source filed them. The calls are words filed in the database; no cut-off is given here.

Key:
[1] = test system: MCF7; test: Antiproliferative activity against human MCF7 cells assessed as cell viability at 10 uM measured after 72 hrs by MTS method; format: functional; details: read-out: Activity
Summary of the method: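 Single-concentration screen at 10 µM for 72 h. Log-phase cells plated at 5×10^3–6×10^3 per well for 24 h before dosing, five replicate wells. Viability measured by MTS: 10% MTS in fresh medium, 30 min or more at 37 °C in dark, absorbance 490 nm.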

[2] = test system: SW-620; test: Antiproliferative activity against human SW-620 cells assessed as cell viability measured after 72 hrs by MTS method; format: functional, cell-based; details: SW-620, 72 h
Summary of the method: (§1)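 Log-phase cells plated at 5×10^3–6×10^3 per well for 24 h, then given graded compound concentrations in fresh medium for 72 h, five replicate wells. Medium replaced with medium containing 10% MTS, 30 min or more at 37 °C in dark; OD 490 nm read. IC50 by nonlinear regression; mean ± SD of at least three experiments.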

[3] = test system: PANC-1; test: Antiproliferative activity against human PANC-1 cells assessed as cell viability measured after 72 hrs by MTS method; format: functional, cell-based; details: PANC-1, 72 h; summary of the method: as §1
[4] = test system: SGC-7901; test: Antiproliferative activity against human SGC-7901 cells assessed as cell viability measured after 72 hrs by MTS method; format: functional, cell-based; details: SGC-7901, 72 h; summary of the method: as §1
[5] = test system: RKO; test: Induction of cell cycle arrest in human RKO cells assessed as accumulation of cells in G1 phase at 1 uM measured after 24 hrs by PI staining based flow cytometry method (reference value: 39.54%); format: functional
[6] = test system: RKO; test: Induction of cell cycle arrest in human RKO cells assessed as accumulation of cells in S phase at 1 uM measured after 24 hrs by PI staining based flow cytometry method (reference value: 49.66%); format: functional
[7] = test system: RKO; test: Induction of cell cycle arrest in human RKO cells assessed as accumulation of cells in G2 phase at 1 uM measured after 24 hrs by PI staining based flow cytometry method (reference value: 10.79%); format: functional
[8] = test system: SW-620; test: Induction of cell cycle arrest in human SW-620 cells assessed as accumulation of cells in S phase at 0.5 uM measured after 24 hrs by PI staining based flow cytometry method (reference value: 46.12%); format: functional
[9] = test system: SW-620; test: Induction of cell cycle arrest in human SW-620 cells assessed as accumulation of cells in G2 phase at 0.5 uM measured after 24 hrs by PI staining based flow cytometry method (reference value: 13.83%); format: functional
[10] = test system: PANC-1; test: Induction of cell cycle arrest in human PANC-1 cells assessed as accumulation of cells in S phase at 1 uM measured after 24 hrs by PI staining based flow cytometry method (reference value: 65%); format: functional
[11] = test system: PANC-1; test: Induction of cell cycle arrest in human PANC-1 cells assessed as accumulation of cells in G2 phase at 1 uM measured after 24 hrs by PI staining based flow cytometry method (reference value: 3.63%); format: functional
[12] = test system: RKO; test: Induction of cell cycle arrest in human RKO cells assessed as reduction in Cyclin B1 expression at 0.5 to 1 uM measured after 24 hrs by western blot assay; format: functional, cell-based; details: dose 0.5-1 µM
Summary of the method: (§2)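 RKO or SW620 cells (4×10^5–5×10^5 per well) exposed to 0.5 or 1 μM or DMSO for 24 h. Lysed in SDS loading buffer, boiled, run on 8–15% SDS-PAGE and moved to PVDF. Blocked in 5% milk, probed overnight at 4 °C with anti-Cdc2 or anti-cyclin B1 (1:1000), β-actin as reference. HRP secondary and ECL detection. Done at least three times.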

[13] = test system: RKO; test: Induction of apoptosis in human RKO cells assessed as early apoptotic cells at 0.5 uM measured after 24 hrs by PI/Annexin V staining based flow cytometry assay (reference value: 2.58%); format: functional
[14] = test system: RKO; test: Induction of apoptosis in human RKO cells assessed as necrotic cells at 0.5 uM measured after 24 hrs by PI/Annexin V staining based flow cytometry assay (reference value: 0.01%); format: functional
[15] = test system: SW-620; test: Induction of apoptosis in human SW-620 cells assessed as viable cells at 0.5 uM measured after 24 hrs by PI/Annexin V staining based flow cytometry assay (reference value: 93.89%); format: functional; details: read-out: Activity
[16] = test system: SW-620; test: Induction of apoptosis in human SW-620 cells assessed as viable cells at 1 uM measured after 24 hrs by PI/Annexin V staining based flow cytometry assay (reference value: 93.89%); format: functional; details: read-out: Activity
[17] = test system: SW-620; test: Induction of apoptosis in human SW-620 cells assessed as early apoptotic cells at 1 uM measured after 24 hrs by PI/Annexin V staining based flow cytometry assay (reference value: 2.41%); format: functional
[18] = test system: SW-620; test: Induction of apoptosis in human SW-620 cells assessed as necrotic cells at 1 uM measured after 24 hrs by PI/Annexin V staining based flow cytometry assay (reference value: 0.03%); format: functional
[19] = test system: SW-620; test: Induction of apoptosis in human SW-620 cells assessed as increase in Bax expression at 0.5 to 1 uM measured after 24 hrs by western blot assay; format: functional, cell-based; details: dose 0.5-1 µM
Summary of the method: (§3)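 RKO or SW620 cells at 4×10^5–5×10^5 per well treated with 0.5 and 1 µM for 24 h; lysed in SDS loading buffer, boiled, SDS-PAGE, PVDF transfer; probed with anti-Bax or anti-cleaved PARP (1:1000) overnight at 4 °C, HRP secondary, ECL detection; β-actin control.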

[20] = test system: SW-620; test: Induction of apoptosis in human SW-620 cells assessed as increase in cleaved PARP levels at 0.5 to 1 uM measured after 24 hrs by western blot assay; format: functional, cell-based; details: dose 0.5-1 µM; summary of the method: as §3
[21] = test system: HUVEC; test: Anti-vascular activity against human HUVEC cells assessed as wound closure at 1 uM measured after 24 hrs by wound closure assay (reference value: 71.8%); format: functional
[22] = test system: HUVEC; test: Cytotoxicity against human HUVEC cells assessed as inhibition of cell proliferation measured after 24 hrs by MTS assay; format: cell-based
Summary of the method: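 HUVECs exposed to graded concentrations for 24 h; viability read by MTS assay; IC50 reported as mean ± SD.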

[23] = test system: SW-620; test: Antitumour activity against human SW-620 cells xenografted in Athymic nude mouse assessed as decrease in tumour growth at 25 mg/kg per two days, po measured after 20 days; format: functional; parameters: scale not given: the % may be the effect or the level left; details: time 20 day
Summary of the method: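 Nude mice inoculated s.c. in right armpit with 5×10^6 SW620 cells in 125 µL PBS; at about 100 mm³ randomized, n = 6. Dosed orally 25 mg/kg every 2 days for 20 days in DMSO:corn oil 1:9. Tumour volume (L×W²/2) and body weight measured every 2 days; inhibition from final tumour weight vs vehicle.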

[24] = Toxicity against Athymic nude mouse xenografted with SW-620 cells assessed as toxicity in spleen at 25 mg/kg per two days, po measured after 20 days by H and E staining method; format: organism-based; details: in vivo, 480 h, time 20 day
Summary of the method: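 At the end of the 20-day oral SW620 xenograft study (25 mg/kg every 2 days, n = 6), heart, liver, spleen, lung and kidney were fixed in 4% paraformaldehyde and embedded in paraffin. 4 μm sections stained with Mayer hematoxylin 5 min and eosin-phloxine 2 min, then examined by light microscopy.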

[25] = test system: SW-620; test: Induction of cell cycle arrest in human SW-620 cells assessed as reduction in cdc2 expression at 0.5 to 1 uM measured after 24 hrs by western blot assay; format: functional, cell-based; details: dose 0.5-1 µM; summary of the method: as §2
[26] = test system: PLC-PRF-5; test: Antiproliferative activity against human PLC-PRF-5 cells assessed as cell viability measured after 72 hrs by MTS method; format: functional, cell-based; details: PLC-PRF-5, 72 h; summary of the method: as §1

Row | IC50 [2] [µM] | IC50 [3] [µM] | IC50 [4] [µM] | Compound | Activity [5] [%] | Activity [6] [%] | Activity [7] [%] | Activity [10] [%] | Activity [11] [%] | viability at 1 µM [16] [%] | Activity [17] [%] | Activity [18] [%] | Activity [19] | Activity [20] | Activity [21] [%] | IC50 [22] [µM] | Activity [23] [%] | further results
1 | 0.673 | 0.729 | 0.617 | COc1ccc(S(=O)(=O)Nc2cccnc2-c2ccc(C#N)c(F)c2)cc1 | 8.75 | 43.49 | 47.76 | 40.54 | 28.01 | 87.3 | 10.09 | 0.09 | Active | Active | 20.1 | 8.9 | 53.6 | viability at 10 µM [1]: > 70%; Activity [8]: 42.53%; Activity [9]: 14.44%; Activity [12]: Active; Activity [13]: 24.47%; Activity [14]: 0.03%; viability at 0.5 µM [15]: 90.2%; Activity [24]: Non-Toxic; Activity [25]: Active
2 | 2.79 | 0.837 | 0.738 | COc1ccc(S(=O)(=O)Nc2cccnc2Nc2ccc(O)cc2)cc1 [ABT-751] | 0.98 | 46.23 | 52.8 | 33.13 | 64.83 | 85.6 | 8.35 | 0.07 | Active | Active | 18 | 9.2 | 49.3 | IC50 [26]: 0.792 µM
